In ChEMBL document CHEMBL3232875, “Prenylated benzoylphloroglucinols and xanthones from the leaves of Garcinia oblongifolia with antienteroviral activity” (J Nat Prod, 2014):

Assays:
[1] = Antiviral activity against Enterovirus 71 BrCr infected in African green monkey Vero cells assessed as inhibition of virus-induced cytopathic effect after 4 days by MTT assay; type: functional, cell-based, Human enterovirus 71 (strain BRCR)
Outline: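 EV71 strain BrCr grown in Vero cells kept in DMEM with 2% FBS; titer by TCID50 end-point dilution. Vero cells inoculated with 100 × TCID50 virus plus serially diluted compounds (DMSO stocks); ribavirin positive control. After four days, morphology checked by light microscopy and viability by MTT to give CPE inhibition rate; IC50 by Forecast function. Mean ± SD, three independent assays, quadruplicate per concentration.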

[2] = Cytotoxicity against African green monkey Vero cells after 4 days by MTT assay; type: cell-based; conditions: chlorocebus sabaeus
Outline: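 Vero cells treated or untreated with serially diluted compounds (100 mM DMSO stocks) for four days, viability read by MTT; CC50 calculated by Forecast function. Mean ± SD of three independent assays, each concentration in quadruplicate.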

[3] = Selectivity index, ratio of CC50 for African green monkey Vero cells to IC50 for Enterovirus 71 BrCr; type: functional
Outline: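 SI computed as CC50 (Vero, 4-day MTT) divided by IC50 (EV71 BrCr CPE inhibition, 100 × TCID50, 4-day MTT) for each compound.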

[4] = Enterovirus A, Vero, 96 h, read-out: IC50

For COc1cc(O)c2c(=O)c3cc(CC=C(C)C)c(O)c(O)c3oc2c1C/C=C(\C)CCC=C(C)C, the IC50 ([1]; vero) was “Not Active”.

With CC(=O)C[C@@H]1[C@@H]2C[C@]3(CC=C(C)C)C(=O)[C@@]1(C(=O)c1ccc(O)c(O)c1)C(=O)[C@@](CC=C(C)C)(C3=O)C2(C)C the IC50 ([1]; vero) was “Not Active”.

In the case of CC(C)=CCC/C(C)=C/C[C@H]1C[C@@]23C[C@H](O)C(C)(C)OC2=C(C(=O)c2ccccc2)C(=O)[C@H](C3=O)C1(C)C, the IC50 ([1]; vero) is reported as “Not Active”.

In the case of COc1cc(O)c2c(=O)c3c(O)cc(O)c(OC)c3oc2c1, the IC50 ([1]; vero) is reported as “Not Active”.

With CC(C)=CCC/C(C)=C/C[C@@H]1C[C@@]2(CC=C(C)C)C(=O)[C@H](C(=O)C(C(=O)c3ccccc3)=C2O)C1(C)C the IC50 ([1]; vero) was “Not Active”.

In the case of CC(=O)C[C@H]1[C@@H]2C[C@]3(CC=C(C)C)C(=O)[C@@]1(C(=O)c1ccccc1)C(=O)[C@@](CC=C(C)C)(C3=O)C2(C)C, the IC50 [1, 4] is reported as 31.1 µM, the CC50 at 96 h [2] is reported as 47 µM and the “Ratio CC50/IC50” value [3] is reported as 1.5.

For NC(=O)c1ncn([C@@H]2O[C@H](CO)[C@@H](O)[C@H]2O)n1 [RIBAVIRIN], the IC50 [1, 4] was 253 µM, the CC50 at 96 h [2] was greater than 1000 µM and the “Ratio CC50/IC50” value [3] was greater than 4.

With CC(C)=CCC/C(C)=C/C[C@@H]1C[C@@]2(CC=C(C)C)C(=O)C(OC(=O)c3ccccc3)=C(O)[C@H](C2=O)C1(C)C the IC50 [1, 4] was 16.1 µM, the CC50 at 96 h [2] was 37.8 µM and the “Ratio CC50/IC50” value [3] was 2.4.

For C=C(C)[C@H](O)CC/C(C)=C/C[C@H]1C[C@@]2(CC=C(C)C)C(=O)[C@](CC=C(C)C)(C(=O)C(C(=O)c3ccc(O)c(O)c3)=C2O)C1(C)C, the IC50 ([1]; vero) was “Not Active”.

With C=C(C)C(=O)CC/C(C)=C/C[C@@H]1C[C@@]2(CC=C(C)C)C(=O)[C@H](C(=O)C(C(=O)c3ccccc3)=C2O)C1(C)C the IC50 ([1]; vero) was “Not Active”.

For C=C(C)[C@@H](O)CC/C(C)=C/C[C@@H]1C[C@@]2(CC=C(C)C)C(=O)[C@H](C(=O)C(C(=O)c3ccccc3)=C2O)C1(C)C, the IC50 ([1]; vero) was “Not Active”.

In the case of COc1c(CC=C(C)C)c(O)c2c(=O)c3ccc(O)c(O)c3oc2c1CC=C(C)C [DULXANTHONE B], the IC50 ([1]; vero) is reported as “Not Active”.

With CC(C)=CCC/C(C)=C/C[C@@H]1C[C@]2(CC=C(C)C)C(=O)[C@@](CC=C(C)C)(C(=O)C(C(=O)c3ccc(O)c(O)c3)=C2O)[C@@]1(C)CCC=C(C)C [OBLONGIFOLIN C] the IC50 ([1]; vero) was “Not Active”.

For CC(C)=CCC/C(C)=C/C[C@H]1C[C@@]23C[C@@H](C(C)(C)O)OC2=C(C(=O)c2ccccc2)C(=O)[C@H](C3=O)C1(C)C, the IC50 ([1]; vero) was “Not Active”.

With CC(C)=CCC/C(C)=C/C[C@H]1C[C@@]2(CC=C(C)C)C(=O)[C@](CC=C(C)C)(C(=O)C(C(=O)c3cccc(O)c3)=C2O)C1(C)C the IC50 ([1]; vero) was “Not Active”.

For C=C(CCC=C(C)C)C(=O)C[C@H]1C[C@@]2(CC=C(C)C)C(=O)[C@H](C(=O)C(C(=O)c3ccccc3)=C2O)C1(C)C, the IC50 ([1]; vero) was “Not Active”.

For CC(C)=CC[C@@]12C[C@@H](C)C(C)(C)[C@@H](C(=O)C(C(=O)c3ccccc3)=C1O)C2=O, the IC50 ([1]; vero) was “Not Active”.
